# Measured values from different studies.
# Lines come from different studies, so protocols differ.
# Target: Fibroblast growth factor receptor 1 (FGFR1, Homo sapiens, UniProt P11362)
SMILES,test,setting,remaining binding [%]
Cc1cnc(Nc2ccc(C(=O)N3CCC(N4CCCC4)CC3)cc2)nc1-c1cc2ccccc2s1,"binding, competition with immobilised ligand",1 µM,10
C[C@@H]1CN(c2cc(-c3nn(C)c4ccc(OC5(C)CC5)cc34)ncn2)C[C@H](C)O1,"cell-free assay, competition with immobilised ligand",1 µM,100
CN(CCCC(F)(F)F)c1nccc(-c2cnn3ncccc23)n1,binding,1 µM,46
COc1cccc(CNC(=O)c2nc3scc(COCc4ccc(C(=O)O)cc4)c3c(=O)[nH]2)c1,"cell-free assay, competition with immobilised ligand",1 µM,86.5
O=C(Nc1c[nH]nc1C(=O)NC1CCNCC1)c1cc(F)cc(F)c1,"binding, competition with immobilised ligand",1 µM,100
CN(C)c1ncnc(-c2ccc3nc(Nc4cc(CN5CCN(C(=O)CC(F)(F)F)CC5)ccn4)[nH]c3c2)c1Cl,"cell-free assay, competition with immobilised ligand",1 µM,100
N[C@@H]1CCN(c2nccc(-c3cnn4ncccc34)n2)C1,binding,1 µM,96
O=C(O)c1cc(-c2ccc(C3CCNCC3)cc2)c2ccc(-c3ccc(C(F)(F)F)cc3)cc2c1,"cell-free assay, competition with immobilised ligand",1 µM,100
C[C@@H](c1ccc(-n2cnc3c(N)ncnc32)cc1)N1CCc2nn(C)c(Cc3ccccc3)c2C1=O,"binding, competition with immobilised ligand",0.1 µM,94
COc1ccnn2ncc(-c3ccnc(N(C)C)n3)c12,binding,1 µM,86
O=C(c1ccc(Nc2ncc(Cl)c(-c3ccc(Cl)s3)n2)cc1)N1CCC(N2CCCC2)CC1,"binding, competition with immobilised ligand",1 µM,12
CN(C)c1ncc(F)c(-c2cnn3ncccc23)n1,binding,1 µM,100
Cc1nc(C2CCN(C(=O)c3ccc(OC(F)(F)F)cc3N)CC2)c2ncc(N3CCN(C)CC3)cc2n1,"cell-free assay, competition with immobilised ligand",1 µM,100
O=C(c1ccc(Nc2nccc(-c3cc4ccccc4s3)n2)cc1)N1CCC(N2CCCC2)CC1,"binding, competition with immobilised ligand",1 µM,88
COc1cnc(Nc2cccc(S(N)(=O)=O)c2)nc1N1CCN(c2ccccc2)C(=O)C1,"binding, competition with immobilised ligand",1 µM,83
C[C@H]1CCN(c2nccc(-c3cnn4ncccc34)n2)C1,binding,1 µM,100
COc1cnc(Nc2cccc(S(N)(=O)=O)c2)nc1N1CCN(c2ccccc2)CC1,"binding, competition with immobilised ligand",1 µM,100
CC1=C(C#N)[C@@H](c2ccc3[nH]nc(C)c3c2)C(C#N)=C(c2ccc(Cl)cc2)N1,"cell-free assay, competition with immobilised ligand",1 µM,86.6
CN(C)c1nccc(-c2cnc3ncccn23)n1,binding,1 µM,82
COc1ncc2cc3ccccc3nc2c1C#N,"cell-free assay, competition with immobilised ligand",5 µM,73
CNC(=O)Nc1ccc2c(c1)CC[C@@]21OC(=O)N(CC(=O)N(Cc2ccc(F)cc2)[C@@H](C)C(F)(F)F)C1=O,"cell-free assay, competition with immobilised ligand",1 µM,82
Cc1cnn2ncc(-c3ccnc(N(C)C)n3)c2c1,binding,1 µM,100
